Reference: ChEMBL document CHEMBL4017535 (J Med Chem, 2017)

Experiments:
[1] = Intrinsic clearance in mouse hepatocytes; assay type: ADME, cell-based, Hepatocyte; conditions: read-out: CLH (converted)
[2] = Half life in po dosed monkey; assay type: ADME, organism-based, Macaca mulatta; conditions: rhesus monkey, in vivo
[3] = molecular target: Bromodomain and WD repeat-containing protein 1 (Homo sapiens, UniProt Q9NSI6); assay: Binding affinity to human WDR9(2) (A1310 to E1430 residues) expressed in bacterial expression system by BROMOscan assay
Mus musculus [4] = assay: Inhibition of LPS-induced IL-6 release in po dosed CD-1 mouse serum assessed as plasma concentration required to show 50% inhibition administered for 1 hr followed by LPS challenge measured after 2 hrs by immunoassay; assay type: functional, organism-based
Method in brief: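 Compound given orally to mice, followed by an LPS challenge. Plasma IL-6 and plasma compound concentration were both measured 2 hours after LPS. Inhibition was related to dose and to plasma concentration at the time of cytokine measurement. Values are mean ± SE, n=5 per group.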

[5] = Oral bioavailability in dog; assay type: ADME, organism-based, Canis lupus familiaris; conditions: in vivo
Mus musculus [6] = assay: Toxicity in NOD.SCID mouse assessed as maximum mean body weight loss at 1 mg/kg, po qd for 25 days (reference value: 9%); assay type: organism-based; conditions: in vivo, 600 h
[7] = molecular target: Histone acetyltransferase KAT2B (Homo sapiens, UniProt Q92831); assay: Binding affinity to human PCAF (G715 to D831 residues) expressed in mammalian expression system by BROMOscan assay
[8] = molecular target: Bromodomain and PHD finger-containing protein 3 (Homo sapiens, UniProt Q9ULD4); assay: Binding affinity to human BRPF3 (E588 to G701 residues) expressed in bacterial expression system by BROMOscan assay
Sequence of Bromodomain and PHD finger-containing protein 3 (Q9ULD4 whole entry, the tested form may be a part): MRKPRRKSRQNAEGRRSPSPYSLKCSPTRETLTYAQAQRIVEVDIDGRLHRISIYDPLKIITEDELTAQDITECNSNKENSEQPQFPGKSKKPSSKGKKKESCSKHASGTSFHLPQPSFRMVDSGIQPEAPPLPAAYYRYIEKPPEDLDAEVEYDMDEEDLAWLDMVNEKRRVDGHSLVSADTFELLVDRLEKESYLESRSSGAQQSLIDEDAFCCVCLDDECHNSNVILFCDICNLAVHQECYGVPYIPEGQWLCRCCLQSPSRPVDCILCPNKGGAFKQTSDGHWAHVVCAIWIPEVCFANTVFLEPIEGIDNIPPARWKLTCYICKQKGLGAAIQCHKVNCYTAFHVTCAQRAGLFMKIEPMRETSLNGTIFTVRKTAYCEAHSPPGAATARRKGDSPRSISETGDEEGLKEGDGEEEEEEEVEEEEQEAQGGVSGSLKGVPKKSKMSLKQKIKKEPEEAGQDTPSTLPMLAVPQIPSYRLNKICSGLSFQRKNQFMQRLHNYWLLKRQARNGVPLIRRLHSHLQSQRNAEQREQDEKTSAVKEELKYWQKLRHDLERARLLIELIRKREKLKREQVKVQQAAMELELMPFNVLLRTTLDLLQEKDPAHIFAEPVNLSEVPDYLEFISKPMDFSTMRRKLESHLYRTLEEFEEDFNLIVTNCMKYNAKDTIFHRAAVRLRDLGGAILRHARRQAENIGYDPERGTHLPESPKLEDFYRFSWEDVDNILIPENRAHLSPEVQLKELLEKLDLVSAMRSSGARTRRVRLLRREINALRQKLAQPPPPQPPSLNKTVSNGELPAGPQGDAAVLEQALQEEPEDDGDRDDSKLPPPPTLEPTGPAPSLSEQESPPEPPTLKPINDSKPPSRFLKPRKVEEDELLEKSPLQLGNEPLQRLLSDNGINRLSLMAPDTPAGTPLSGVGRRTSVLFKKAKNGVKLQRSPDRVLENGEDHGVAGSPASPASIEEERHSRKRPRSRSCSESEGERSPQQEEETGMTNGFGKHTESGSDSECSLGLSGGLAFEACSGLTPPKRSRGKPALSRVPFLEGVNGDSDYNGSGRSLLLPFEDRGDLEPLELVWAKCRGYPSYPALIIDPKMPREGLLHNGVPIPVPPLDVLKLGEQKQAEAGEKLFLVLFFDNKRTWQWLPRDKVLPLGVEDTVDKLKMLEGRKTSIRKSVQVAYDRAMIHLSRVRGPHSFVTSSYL

[9] = molecular target: Bromodomain-containing protein 7 (Homo sapiens, UniProt Q9NPI1); assay: Binding affinity to human BRD7 (L125 to R254 residues) expressed in mammalian expression system by BROMOscan assay
Sequence of Bromodomain-containing protein 7 (Q9NPI1 whole entry, the tested form may be a part): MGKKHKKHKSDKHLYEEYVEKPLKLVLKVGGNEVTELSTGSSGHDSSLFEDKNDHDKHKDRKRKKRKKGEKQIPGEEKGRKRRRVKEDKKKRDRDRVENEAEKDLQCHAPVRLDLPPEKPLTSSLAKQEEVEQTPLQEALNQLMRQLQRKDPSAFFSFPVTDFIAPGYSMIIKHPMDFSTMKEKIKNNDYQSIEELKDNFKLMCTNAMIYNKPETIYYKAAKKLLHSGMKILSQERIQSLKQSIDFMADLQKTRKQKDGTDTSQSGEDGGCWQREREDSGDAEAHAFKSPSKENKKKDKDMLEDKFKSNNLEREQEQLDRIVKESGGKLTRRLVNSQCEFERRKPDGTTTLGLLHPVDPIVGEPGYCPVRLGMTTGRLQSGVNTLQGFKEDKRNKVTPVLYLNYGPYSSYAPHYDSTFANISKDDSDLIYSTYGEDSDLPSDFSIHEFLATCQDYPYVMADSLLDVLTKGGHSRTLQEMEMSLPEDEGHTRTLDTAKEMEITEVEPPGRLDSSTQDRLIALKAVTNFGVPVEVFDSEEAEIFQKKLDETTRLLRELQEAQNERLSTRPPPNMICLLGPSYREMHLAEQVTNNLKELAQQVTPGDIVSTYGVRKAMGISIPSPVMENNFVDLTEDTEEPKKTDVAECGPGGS

[10] = molecular target: Bromodomain-containing protein 9 (Homo sapiens, UniProt Q9H8M2); assay: Binding affinity to human BRD9 (R130 to V259 residues) expressed in bacterial expression system by BROMOscan assay
Sequence of Bromodomain-containing protein 9 (Q9H8M2 whole entry, the tested form may be a part): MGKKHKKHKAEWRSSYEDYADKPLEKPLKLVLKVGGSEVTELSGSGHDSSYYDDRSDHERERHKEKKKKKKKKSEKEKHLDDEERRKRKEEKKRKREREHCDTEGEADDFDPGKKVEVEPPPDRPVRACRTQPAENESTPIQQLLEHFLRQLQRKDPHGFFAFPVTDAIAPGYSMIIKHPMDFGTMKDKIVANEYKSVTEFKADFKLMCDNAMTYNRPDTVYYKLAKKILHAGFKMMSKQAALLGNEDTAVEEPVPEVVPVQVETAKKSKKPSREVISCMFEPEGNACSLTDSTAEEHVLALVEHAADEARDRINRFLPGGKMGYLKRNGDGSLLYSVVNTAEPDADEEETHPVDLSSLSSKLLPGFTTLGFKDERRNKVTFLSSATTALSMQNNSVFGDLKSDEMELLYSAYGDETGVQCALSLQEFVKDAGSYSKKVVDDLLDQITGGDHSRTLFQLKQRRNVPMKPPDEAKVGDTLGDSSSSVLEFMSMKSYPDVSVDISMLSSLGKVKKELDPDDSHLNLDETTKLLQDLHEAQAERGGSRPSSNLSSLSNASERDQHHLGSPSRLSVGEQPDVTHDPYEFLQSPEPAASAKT

[11] = Plasma clearance in mouse at 3 mg/kg, iv; assay type: ADME, organism-based
Liver [12] = assay: Unbound intrinsic clearance in mouse liver microsomes; assay type: ADME, microsome
Method in brief: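 Liver microsome stability is expressed as unbound intrinsic clearance, Cl_int,u, in L/hr/kg. Dextromethorphan served as the in-house low-clearance reference control and verapamil as the high-clearance reference control.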

[13] = molecular target: Translocator protein (Rattus norvegicus) (UniProt P16257); assay: Displacement of [3H]PK-11195 from peripheral benzodiazepine receptor in rat heart at 10 uM
Sequence of Translocator protein (Rattus norvegicus) (P16257 whole entry, looked up): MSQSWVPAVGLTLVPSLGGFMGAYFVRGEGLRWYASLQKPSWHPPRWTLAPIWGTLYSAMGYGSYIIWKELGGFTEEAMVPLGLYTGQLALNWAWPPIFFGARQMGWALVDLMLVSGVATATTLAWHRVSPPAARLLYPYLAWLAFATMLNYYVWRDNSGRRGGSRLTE

Rattus norvegicus = assay: Oral absorption in rat at 1 mg/kg; assay type: ADME, organism-based; conditions: in vivo
Method in brief: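 Oral absorption is expressed as FaFg, calculated as F/(1-Clp/Qh). Liver blood flow (Qh) was 5.2 L/hr/kg for mouse and 3.8 L/hr/kg for rat. Mouse dosing was 3 mg/kg IV and 10 mg/kg PO; rat dosing was 1 mg/kg IV and PO.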

[14] = Intrinsic clearance in dog liver microsomes; assay type: ADME, Canis lupus familiaris, microsome; conditions: read-out: CLH (converted)
[15] = molecular target: T1, Bromodomain-containing protein 4 (Homo sapiens, UniProt O60885); assay: Binding affinity to human N-terminal His6-tagged BRD4 BD1-BD2 (K57 to K550 residues) after 1 hr using alexa-647 conjugated probe by TR-FRET assay
[16] = molecular target: T1, Bromodomain-containing protein 4; assay: Inhibition of BRD4 in human H1299 cells assessed as decrease in HPV LCR-E2-EP400-mediated transcriptional repression after 24 hrs by Bright-Glo luciferase reporter gene assay; assay type: cell-based
[17] = molecular target: Bromodomain-containing protein 8 (Homo sapiens, UniProt Q9H0E9); assay: Binding affinity to human BRD8 (1) (S700 to F854 residues) expressed in mammalian expression system by BROMOscan assay
[18] = molecular target: Chromatin remodeling regulator CECR2 (Homo sapiens, UniProt Q9BXF3); assay: Binding affinity to human CECR2 (P423 to D543 residues) expressed in bacterial expression system by BROMOscan assay
[19] = Apparent oral plasma clearance in human at 1 mg; assay type: ADME
Method in brief: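 Clinical PK in subjects with cancer after a single 1 mg oral dose, n = 3. Apparent clearance was reported as PO CLp/F in L/hr.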

[20] = Half life in po dosed dog; assay type: ADME, organism-based, Canis lupus familiaris; conditions: in vivo
Translocator protein = Translocator protein (Homo sapiens, UniProt P30536); assay: Antagonist activity at peripheral benzodiazepine receptor (unknown origin)
Sequence of Translocator protein (P30536 whole entry): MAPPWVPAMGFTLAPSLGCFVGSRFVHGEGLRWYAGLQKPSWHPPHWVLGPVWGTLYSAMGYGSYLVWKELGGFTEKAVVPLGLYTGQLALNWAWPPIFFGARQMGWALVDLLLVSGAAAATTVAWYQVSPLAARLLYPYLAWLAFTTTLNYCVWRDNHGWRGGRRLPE

[21] = Intrinsic clearance in rat liver microsomes at 10 uM preincubated for 5 mins followed by NADPH addition measured after 60 mins by HPLC-UV-MS analysis; assay type: ADME, microsome; conditions: read-out: CLH (converted)
[22] = Half life in rat at 1 mg/kg, po; assay type: ADME, organism-based; conditions: in vivo
[23] = Plasma clearance in iv dosed monkey; assay type: ADME, organism-based, Macaca mulatta; conditions: rhesus monkey
Liver [24] = assay: Unbound intrinsic clearance in human liver microsomes at 10 uM preincubated for 5 mins followed by NADPH addition measured after 60 mins by HPLC-UV-MS analysis; assay type: ADME, microsome; conditions: 1 h
[25] = molecular target: Bromodomain testis-specific protein (Homo sapiens, UniProt Q58F21); assay: Binding affinity to BRDT BD1 to BD2 (N21 to P380 residues) (unknown origin)
[26] = Intrinsic clearance in monkey liver microsomes; assay type: ADME, Macaca mulatta, microsome; conditions: rhesus monkey, read-out: CLH (converted)
Adenosine receptor A2b = Adenosine receptor A2b (Homo sapiens, UniProt P29275); assay: Antagonist activity at adenosine A2B receptor (unknown origin)
Sequence of Adenosine receptor A2b (P29275 whole entry): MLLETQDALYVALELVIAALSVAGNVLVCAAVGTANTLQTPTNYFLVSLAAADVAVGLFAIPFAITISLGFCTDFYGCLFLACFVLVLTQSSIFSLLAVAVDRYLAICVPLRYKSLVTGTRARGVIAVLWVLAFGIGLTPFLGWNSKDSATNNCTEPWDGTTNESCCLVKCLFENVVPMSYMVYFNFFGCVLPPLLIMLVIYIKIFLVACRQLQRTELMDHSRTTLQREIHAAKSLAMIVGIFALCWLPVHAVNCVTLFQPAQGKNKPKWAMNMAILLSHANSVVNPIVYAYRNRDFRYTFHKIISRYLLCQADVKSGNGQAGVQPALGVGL

[27] = Plasma clearance in iv dosed human; assay type: ADME, organism-based
[28] = molecular target: Transcription intermediary factor 1-alpha (Homo sapiens, UniProt O15164); assay: Binding affinity to human TRIM24 (PHD, Bromo) (P790 to P977 residues) expressed in bacterial expression system by BROMOscan assay
Peregrin = Peregrin (Homo sapiens, UniProt P55201); assay: Binding affinity to human BRPF1 (E627 to G740 residues) expressed in bacterial expression system by BROMOscan assay
[29] = Plasma clearance in iv dosed dog; assay type: ADME, organism-based, Canis lupus familiaris
Mus musculus [30] = assay: Unbound AUC in mouse at 10 mg/kg, po; assay type: ADME, organism-based; conditions: in vivo
Method in brief: (§1)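 Mouse PK: 3 mg/kg IV and 10 mg/kg PO. Clearance is expressed unbound, Cl_p,u in L/hr/kg. AUC is unbound, in µM*hr. FaFg is computed as F/(1-Clp/Qh), with mouse liver blood flow Qh 5.2 L/hr/kg. Unbound plasma fraction was measured separately.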

Mus musculus [31] = assay: Plasma unbound clearance in mouse at 3 mg/kg, iv; assay type: ADME, organism-based; conditions: in vivo; method in brief: as §1
[32] = molecular target: Histone acetyltransferase p300 (Homo sapiens, UniProt Q09472); assay: Binding affinity to human EP300 (A1040 to G1161 residues) expressed in bacterial expression system by BROMOscan assay
[33] = molecular target: SWI/SNF-related matrix-associated actin-dependent regulator of chromatin subfamily A member 4 (Homo sapiens, UniProt P51532); assay: Binding affinity to human SMARCA4 (A1448 to S1575 residues) expressed in bacterial expression system by BROMOscan assay
Sequence of SWI/SNF-related matrix-associated actin-dependent regulator of chromatin subfamily A member 4 (P51532 whole entry, the tested form may be a part): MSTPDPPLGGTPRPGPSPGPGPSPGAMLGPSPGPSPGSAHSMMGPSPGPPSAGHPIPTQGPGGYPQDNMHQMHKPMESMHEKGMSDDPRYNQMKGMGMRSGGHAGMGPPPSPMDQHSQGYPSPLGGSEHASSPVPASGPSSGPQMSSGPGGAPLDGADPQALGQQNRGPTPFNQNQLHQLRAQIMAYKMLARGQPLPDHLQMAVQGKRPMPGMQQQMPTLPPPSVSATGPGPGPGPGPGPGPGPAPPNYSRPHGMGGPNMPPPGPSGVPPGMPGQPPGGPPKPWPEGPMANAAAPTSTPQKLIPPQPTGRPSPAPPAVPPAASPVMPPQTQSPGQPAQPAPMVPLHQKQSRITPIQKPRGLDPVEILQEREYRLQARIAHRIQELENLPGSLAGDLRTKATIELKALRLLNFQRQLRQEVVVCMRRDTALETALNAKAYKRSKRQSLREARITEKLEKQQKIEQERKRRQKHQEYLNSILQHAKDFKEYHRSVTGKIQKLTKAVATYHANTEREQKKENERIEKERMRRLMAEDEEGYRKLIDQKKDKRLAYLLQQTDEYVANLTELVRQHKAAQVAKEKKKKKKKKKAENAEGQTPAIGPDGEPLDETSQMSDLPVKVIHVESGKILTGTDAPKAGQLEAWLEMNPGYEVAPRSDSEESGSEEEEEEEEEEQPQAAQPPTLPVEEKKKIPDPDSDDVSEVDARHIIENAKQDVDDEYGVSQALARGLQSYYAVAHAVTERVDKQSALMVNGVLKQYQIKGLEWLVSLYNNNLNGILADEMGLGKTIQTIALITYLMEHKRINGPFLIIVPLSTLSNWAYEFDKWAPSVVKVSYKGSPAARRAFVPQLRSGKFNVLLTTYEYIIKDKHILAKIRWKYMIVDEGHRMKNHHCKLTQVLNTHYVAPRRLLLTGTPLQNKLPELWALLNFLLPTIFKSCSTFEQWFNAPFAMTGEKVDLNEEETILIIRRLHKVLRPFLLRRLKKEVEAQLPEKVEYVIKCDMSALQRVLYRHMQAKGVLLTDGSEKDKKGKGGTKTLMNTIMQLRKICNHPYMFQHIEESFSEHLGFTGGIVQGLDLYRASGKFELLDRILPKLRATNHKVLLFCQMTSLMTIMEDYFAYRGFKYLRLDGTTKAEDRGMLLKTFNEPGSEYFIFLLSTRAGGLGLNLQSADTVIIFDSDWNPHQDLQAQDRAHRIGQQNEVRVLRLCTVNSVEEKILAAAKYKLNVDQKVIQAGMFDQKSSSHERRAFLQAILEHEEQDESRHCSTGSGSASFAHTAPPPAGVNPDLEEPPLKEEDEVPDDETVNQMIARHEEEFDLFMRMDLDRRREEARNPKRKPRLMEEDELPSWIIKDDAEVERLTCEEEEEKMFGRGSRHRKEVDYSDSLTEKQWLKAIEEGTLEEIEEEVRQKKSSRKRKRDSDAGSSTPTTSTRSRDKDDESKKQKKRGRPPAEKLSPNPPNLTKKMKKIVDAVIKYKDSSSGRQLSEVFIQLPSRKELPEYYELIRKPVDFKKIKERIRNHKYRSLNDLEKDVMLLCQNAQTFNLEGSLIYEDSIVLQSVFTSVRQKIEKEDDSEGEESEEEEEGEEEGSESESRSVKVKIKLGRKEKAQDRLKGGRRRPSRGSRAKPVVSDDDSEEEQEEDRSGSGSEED

[34] = molecular target: Bromodomain adjacent to zinc finger domain protein 2B (Homo sapiens, UniProt Q9UIF8); assay: Binding affinity to human BAZ2B (S2054 to S2168 residues) expressed in bacterial expression system by BROMOscan assay

CLint scaled [1]: 58.3 mL/min/kg
half-life [2]: 4.4 h
Kd [3]: > 1 µM
bioavailability [5]: 41%
Kd [7]: > 1 µM
Kd [8]: > 1 µM
Kd [9]: > 1 µM
Kd [10]: > 1 µM
clearance [11]: 8.33 mL/min/kg
CL free (Liver [12]): 550 mL/min/kg
inhibition [13]: 86%
FaFg (Rattus norvegicus): 0.77
CLint scaled [14]: 51.7 mL/min/kg
Ki [15]: 0.0015 µM
EC50 [16]: 0.02 µM
Kd [17]: > 1 µM
Kd [18]: > 1 µM
CL/F [19]: 83.8 mL/min
half-life [20]: 5.8 h
IC50 (Translocator protein): 0.8 µM
CLint scaled at 10 µM [21]: 66.7 mL/min/kg
half-life [22]: 2.6 h
clearance [23]: 5.5 mL/min/kg
CL free (Liver [24]): < 48.3 mL/min/kg
Ki [25]: 0.0022 µM
CLint scaled [26]: 38.3 mL/min/kg
IC50 (Adenosine receptor A2b): 2.6 µM
clearance [27]: 2.33 mL/min/kg
Kd [28]: > 1 µM
Kd (Peregrin): > 1 µM
clearance [29]: 3.17 mL/min/kg
fAUC (Mus musculus [30]): 0.63 µM·h
clearance (Mus musculus [31]): 317 mL/min/kg
Kd [32]: 0.087 µM
Kd [33]: > 1 µM
Kd [34]: > 1 µM
Compound: CCS(=O)(=O)Nc1ccc(Oc2ccc(F)cc2F)c(-c2cn(C)c(=O)c3[nH]ccc23)c1 [MIVEBRESIB]
Cp (Mus musculus [4]): 0.03 to 0.1 µM
Activity (Mus musculus [6]): 6%
